Measurements published in publication PMC7609460 (Heliyon, 2020).

Experiments:
Format in all cases: cell-based
[1] = tested on: normal AML12 hepatocytes; test: Resazurin reduction assay; conditions: for IC50: Mus musculus, AML12, 72 h; for Selectivity index: ratio IC50 AML12 hepatocytes / IC50 HepG2
Outline: (§1)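 Resazurin reduction read after 72 h at 37 °C in humidified 5% CO2; fluorescence at 544 nm excitation and 590 nm emission. Test samples were dissolved in DMSO (final ≤0.1%). IC50 is the concentration that gives 50% inhibition of proliferation, derived by linear regression. Degree of resistance is IC50 in the resistant line divided by IC50 in its parental line. Selectivity index is IC50 in AML12 divided by IC50 in HepG2.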

[2] = tested on: CEM/ADR5000 leukemia cells (P-glycoprotein-overexpressing); test: Resazurin reduction assay; conditions: for IC50: Homo sapiens, ADR5000, 72 h; for Degree of resistance: ratio IC50 CEM/ADR5000 / IC50 CCRF-CEM
Outline: as §1

[3] = tested on: MDA-MB-231-BCRP breast adenocarcinoma cells; test: Resazurin reduction assay; conditions: for IC50: MDA-MB-231/BCRP, 72 h
Outline: as §1

[4] = tested on: HCT116 (p53+/+) colon cancer cells; test: Resazurin reduction assay; conditions: Homo sapiens, HCT-116, 72 h
Outline: as §1

[5] = tested on: CCRF-CEM leukemia cells; test: Resazurin reduction assay; conditions: Homo sapiens, 72 h
Outline: as §1

[6] = tested on: HepG2 hepatocarcinoma cells; test: Resazurin reduction assay; conditions: Homo sapiens, HepG2, 72 h
Outline: as §1

[7] = tested on: MDA-MB-231-pcDNA breast adenocarcinoma cells; test: Resazurin reduction assay; conditions: 72 h
Outline: as §1

[8] = tested on: U87MG glioblastoma cells; test: Resazurin reduction assay; conditions: Homo sapiens, U-87 MG, 72 h
Outline: as §1

[9] = tested on: U87MG.ΔEGFR glioblastoma cells; test: Resazurin reduction assay; conditions: for IC50: 72 h; for Degree of resistance: ratio IC50 U87MG.ΔEGFR / IC50 U87MG
Outline: as §1

[10] = tested on: HCT116 (p53-/-) colon adenocarcinoma cells; test: Resazurin reduction assay; conditions: for IC50: Homo sapiens, HCT-116, 72 h; for Degree of resistance: ratio IC50 HCT116 (p53-/-) / IC50 HCT116 (p53+/+)
Outline: as §1

[11] = tested on: CCRF-CEM cells; test: Cell cycle distribution by flow cytometry; conditions: 24 h treatment
Outline: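 CCRF-CEM cells (1×10^6) were treated for 24 h under standard culture conditions with various concentrations of test sample, or with DMSO (0.1% final) as control. Cell-cycle phases were read by flow cytometry from propidium iodide fluorescence of individual nuclei. At least three independent experiments, each with three repetitions.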

[12] = tested on: CCRF-CEM cells; test: Flow cytometric analysis of ROS production; conditions: 24 h, 50 μM, non-treated cells 0.6%

| Structure (SMILES) | IC50 [2] | IC50 [3] | IC50 [4] | IC50 [5] | IC50 [6] | IC50 [7] | IC50 [8] | IC50 [9] | IC50 [10] | IC50 [1] | Selectivity index [1] | Degree of resistance [2] | Degree of resistance [9] | Degree of resistance [10] | Degree of resistance ([3]; ratio IC50 MDA-MB-231-BCRP / IC50 MDA-MB-231-pcDNA) | cell cycle arrest phase [11] | ROS levels [12] |
| --- | --- | --- | --- | --- | --- | --- | --- | --- | --- | --- | --- | --- | --- | --- | --- | --- | --- |
| COc1cc(-c2cc(=O)c3c(O)cc(O[C@@H]4O[C@H](CO)[C@@H](O)[C@H](O)[C@H]4O)cc3o2)ccc1O [Compound 3, chrysoeriol-7-O-β-D-glucopyranoside] | 18.7 ± 1.25 µM | > 100 µM | 30.7 ± 4.04 µM | 20.8 ± 1.76 µM | 34.2 ± 2.86 µM | > 100 µM | 24.9 ± 2.19 µM | 21.1 ± 0.92 µM | 28.4 ± 1.72 µM | > 100 µM | > 2.92 | 0.90 | – | – | – | – | – |
| O=c1cc(-c2ccc(O)cc2)oc2cc(O[C@@H]3O[C@H](CO)[C@@H](O)[C@H](O)[C@H]3O)cc(O)c12 [Compound 4, Apigenin-7-O-β-D-glucopyranoside] | > 100 µM | > 100 µM | > 100 µM | 10.4 ± 1.17 µM | > 100 µM | > 100 µM | > 100 µM | > 100 µM | > 100 µM | > 100 µM | – | > 9.62 | – | – | – | – | – |
| OO [H2O2, Hydrogen peroxide] | – | – | – | – | – | – | – | – | – | – | – | – | – | – | – | – | 94.30% |

More lines, main results first:

| IC50 [2] | IC50 [3] | IC50 [4] | IC50 [5] | IC50 [6] | IC50 [7] | IC50 [8] | IC50 [9] | IC50 [10] | Structure (SMILES) | IC50 [1] | Selectivity index [1] | Degree of resistance [2] | Degree of resistance [9] | Degree of resistance [10] | Degree of resistance ([3]; ratio IC50 MDA-MB-231-BCRP / IC50 MDA-MB-231-pcDNA) | cell cycle arrest phase [11] | ROS levels [12] |
| --- | --- | --- | --- | --- | --- | --- | --- | --- | --- | --- | --- | --- | --- | --- | --- | --- | --- |
| 27 ± 1.29 µM | > 100 µM | 28.3 ± 1.07 µM | 11 ± 0.97 µM | 29 ± 1.77 µM | > 100 µM | 22.7 ± 2.2 µM | 18.9 ± 1.06 µM | 30.4 ± 2.55 µM | O=c1cc(-c2ccc(O)c(O)c2)oc2cc(O)cc(O)c12 [Compound 6, luteolin] | > 100 µM | > 3.45 | 2.46 | 0.83 | 1.07 | – | – | – |
| – | 0.79 ± 0.08 µM | – | 0.02 µM | 4.56 ± 0.48 µM | 0.13 ± 0.01 µM | 0.26 ± 0.03 µM | 0.98 ± 0.07 µM | 1.78 ± 0.08 µM | COc1cccc2c1C(=O)c1c(O)c3c(c(O)c1C2=O)C[C@@](O)(C(=O)CO)C[C@@H]3O[C@H]1C[C@H](N)[C@H](O)[C@H](C)O1 [Doxorubicin, reference compound] | 52.9 ± 4.09 µM | – | – | 3.79 | 3.73 | 6.14 | S and G2/M phase arrest | – |
